Reference: ChEMBL document CHEMBL1155579, “Known and novel terpenes from Buddleja globosa displaying selective antifungal activity against dermatophytes” (2000)
≈ marks a conversion by molar mass, not a printed value. Calls of active or inactive are those of the source. No cut-off for these calls is given here.

Assays:
[1] = test system: Scopulariopsis brevicaulis; assay: Antifungal activity against Scopulariopsis brevicaulis at 1000 ug/ml after 24 hrs
[2] = test system: Trichophyton rubrum; assay: Antifungal activity against Trichophyton rubrum after 24 hrs
[3] = test system: Epidermophyton floccosum; assay: Antifungal activity against Epidermophyton floccosum after 24 hrs; assay type: functional
[4] = test system: Penicillium chrysogenum; assay: Antifungal activity against Penicillium notatum ATCC 11654 at 1000 ug/ml after 24 hrs; assay type: functional, organism-based
[5] = test system: Aspergillus niger; assay: Antifungal activity against Aspergillus niger ATCC 16404 at 1000 ug/ml after 24 hrs; assay type: functional, organism-based
[6] = test system: Trichophyton interdigitale; assay: Antifungal activity against Trichophyton interdigitale EL 5171 after 24 hrs; assay type: functional
[7] = test system: Candida albicans; assay: Antifungal activity against Candida albicans ATCC 10234 at 1000 ug/ml after 24 hrs; assay type: functional, organism-based
Method in brief: (§1)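 Agar dilution in 96-well plates. Samples in DMSO, made up with sterile water, 1:2 serially diluted over six steps, then mixed with an equal volume of molten double-strength Sabouraud dextrose agar (200 µL per well). Yeasts were grown on SDA at 30 °C for 24 h and harvested in PBS. 100 µL inoculum (10⁵ CFU) was added per well and incubated at 30 °C for 24 h. Miconazole was the positive control.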

[8] = test system: Saccharomyces cerevisiae; assay: Antifungal activity against Saccharomyces cerevisiae NCIMB 080178 at 1000 ug/ml after 24 hrs; assay type: functional, organism-based
Method in brief: as §1

[9] = test system: Neoscytalidium dimidiatum; assay: Antifungal activity against Scytalidium dimidiatum at 1000 ug/ml after 24 hrs; assay type: functional, organism-based

Row | MIC [2] [µM] | MIC [3] [µM] | MIC [6] [µM] | SMILES | Activity [1] | Activity [4] | Activity [5] | Activity [7] | Activity [8] | Activity [9]
1 | 51 (≈ 12 µg/mL) | 51 (≈ 12 µg/mL) | 51 (≈ 12 µg/mL) | C=C1CC/C=C(\C)C(=O)[C@H](O)[C@@H]2[C@@H]1CC2(C)C [BUDDLEDIN B] | inactive | inactive | inactive | inactive | inactive | inactive
2 | 2500 (≈ 751 µg/mL) | 2500 (≈ 751 µg/mL) | 2500 (≈ 751 µg/mL) | CC(C)C1=CC=C2C(=C(O)C[C@H]3C(C)(C)CCC[C@]23C)C1=O [BUDDLEJONE] | inactive | inactive | inactive | inactive | inactive | inactive
3 | 2640 (≈ 751 µg/mL) | 2640 (≈ 751 µg/mL) | 2640 (≈ 751 µg/mL) | CC(C)C1=CC=C2C(=CC[C@H]3C(C)(C)CCC[C@]23C)C1=O [DEOXYBUDDLEJONE] | inactive | inactive | inactive | inactive | inactive | inactive
4 | 625 (≈ 378 µg/mL) | 625 (≈ 378 µg/mL) | 625 (≈ 378 µg/mL) | CC(C)[C@]1(O)C(=O)C=C2[C@@]3(CC[C@H]4C(C)(C)CCC[C@]24C)[C@@H]2C(=O)[C@@](O)(C(C)C)[C@@H](C4=C2[C@@]2(C)CCCC(C)(C)[C@@H]2CC4)[C@H]31 [MAYTENONE] | inactive | inactive | inactive | inactive | inactive | inactive
5 | 5 (≈ 2.08 µg/mL) | 5 (≈ 2.08 µg/mL) | 5 (≈ 2.08 µg/mL) | Clc1ccc(COC(Cn2ccnc2)c2ccc(Cl)cc2Cl)c(Cl)c1 (centres undefined) [MICONAZOLE] | inactive | inactive | inactive | inactive | inactive | inactive

Row | SMILES | MIC [2] [µM] | MIC [3] [µM] | MIC [6] [µM] | Activity [1] | Activity [4] | Activity [5] | Activity [7] | Activity [8] | Activity [9]
6 | C=C1CC/C=C(\C)C(=O)[C@H](OC(C)=O)[C@@H]2[C@@H]1CC2(C)C [BUDDLEDIN A] | 43 (≈ 11.9 µg/mL) | 43 (≈ 11.9 µg/mL) | 43 (≈ 11.9 µg/mL) | inactive | inactive | inactive | inactive | inactive | inactive
